Experimental findings from ChEMBL document CHEMBL2151006 (Eur J Med Chem, 2012) are described below.

A word on the pKi: it is the negative decadic logarithm of the Ki, by convention in mol/L. A word on the pEC50: it is −log10 of the EC50, conventionally taken in molar units. A higher pEC50 goes with a small EC50. For orientation: Papp A→B means how fast a substance crosses the layer from the apical side. The term efflux ratio denotes a quotient of directional permeabilities that is used to spot active efflux. For orientation: Emax means the size of the effect at its maximum, as opposed to the concentration needed.

The species named for data set [1] is Homo sapiens. The experiment in a line: Selectivity index, ratio of Ki for human recombinant CB1 receptor to Ki for human recombinant CB2 receptor.
Data set [2] concerns the target T1, Cannabinoid receptor 1 (Homo sapiens, UniProt P21554). As to the kind of experiment: biochemical. Format: cell-based, HEK293.
For data set [3], the target named is T2, Cannabinoid receptor 2 (Homo sapiens, UniProt P34972). As to the kind of experiment: Displacement of [3H]CP55940 from human recombinant CB2 receptor transfected in HEK cell membranes. Also on record: species or system HEK293. Background: Displacement assays read how much labelled ligand stays bound in the presence of the test substance.
Data set [4] deals with T2, Cannabinoid receptor 2. The experiment in a line: Agonist activity at human CB2 receptor transfected in CHO cell membranes by [35S]GTPgammaS binding assay. It counts as functional. Background: GTPγS is a poorly hydrolysed GTP analogue; its binding reports G protein activation.
The target of data set [5] is CYP3A4 (Homo sapiens, UniProt P08684). As to the kind of experiment: Metabolic stability assessed as human recombinant CYP3A4-mediated drug metabolism by measuring compound remaining after 1 hr. It counts as ADME. As to conditions: read-out: Drug metabolism. The essentials:
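Recombinant hCYP3A4 at 20 pmol/mL in 100 mM phosphate pH 7.4 with 1 mM EDTA, […]. Incubation was 1 h at 37 °C with or without NADPH regenerating system, then stopped with cold acetonitrile. Percent remaining is the MS peak area with NADPH over that without, ×100.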

A short description of data set [6]: Metabolic stability in rat plasma assessed as compound remaining measured at 3 hrs. As to conditions: read-out: Stability. It counts as ADME, cell-free. The essentials:
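Fresh rat plasma was spiked with compound and incubated at 37 °C with gentle agitation, in duplicate. Samples were taken at 0, 30 min and 3 h and proteins precipitated with acetonitrile. LC-ESI+-MS/MS in MRM mode; percent remaining is peak area relative to time 0.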

Data set [7] can be described thus: Intrinsic clearance in human liver microsomes. It counts as ADME, Microsome. To be noted: read-out: CLH.
A short description of data set [8]: Intrinsic clearance in rat liver microsomes. Format: ADME, Microsome. To be noted: read-out: CLH.
Data set [9] relates to MDR1. The experiment in a line: Apparent permeability across apical to basolateral side in human MDR1 transfected MDCK2 cells at 10 uM after 2 hrs. It counts as ADME, cell-based, Canis lupus familiaris, MDCK-II. As to conditions: dog, MDCK-MDR1.
For data set [10], the system named is MDR1. As to the kind of experiment: Efflux ratio of permeability from basolateral to apical side over apical to basolateral side in human MDR1 transfected MDCK2 cells at 10 uM after 2 hrs. Format: ADME, cell-based, Canis lupus familiaris, MDCK-II. To be noted: dog, MDCK-MDR1.
Data set [11] has as its target T2, Cannabinoid receptor 2. To be noted: CHO, 0.001 to 10 uM.
For data set [12], the target named is T1, Cannabinoid receptor 1. The experiment in a line: Agonist activity at human CB1 receptor transfected in CHO cell membranes by [35S]GTPgammaS binding assay. It counts as functional.
In data set [13] the target is T1, Cannabinoid receptor 1. The experiment in a line: Agonist activity at human CB1 receptor transfected in CHO cell membranes at 0.001 to 30 uM by [35S]GTPgammaS binding assay relative to CP55940. It counts as functional.

pEC50, pKi: −log10 of the molar value.

T2 sequence (P34972 whole entry): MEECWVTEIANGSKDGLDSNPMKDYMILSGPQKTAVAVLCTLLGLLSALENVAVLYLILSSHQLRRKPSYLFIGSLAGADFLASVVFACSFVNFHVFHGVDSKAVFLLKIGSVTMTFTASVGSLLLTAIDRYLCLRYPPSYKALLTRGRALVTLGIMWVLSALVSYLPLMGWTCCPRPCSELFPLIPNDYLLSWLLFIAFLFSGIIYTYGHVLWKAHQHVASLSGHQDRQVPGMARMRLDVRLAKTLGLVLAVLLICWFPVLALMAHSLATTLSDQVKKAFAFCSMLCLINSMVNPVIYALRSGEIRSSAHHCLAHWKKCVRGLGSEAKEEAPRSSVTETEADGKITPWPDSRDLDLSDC
T1 sequence (P21554 whole entry): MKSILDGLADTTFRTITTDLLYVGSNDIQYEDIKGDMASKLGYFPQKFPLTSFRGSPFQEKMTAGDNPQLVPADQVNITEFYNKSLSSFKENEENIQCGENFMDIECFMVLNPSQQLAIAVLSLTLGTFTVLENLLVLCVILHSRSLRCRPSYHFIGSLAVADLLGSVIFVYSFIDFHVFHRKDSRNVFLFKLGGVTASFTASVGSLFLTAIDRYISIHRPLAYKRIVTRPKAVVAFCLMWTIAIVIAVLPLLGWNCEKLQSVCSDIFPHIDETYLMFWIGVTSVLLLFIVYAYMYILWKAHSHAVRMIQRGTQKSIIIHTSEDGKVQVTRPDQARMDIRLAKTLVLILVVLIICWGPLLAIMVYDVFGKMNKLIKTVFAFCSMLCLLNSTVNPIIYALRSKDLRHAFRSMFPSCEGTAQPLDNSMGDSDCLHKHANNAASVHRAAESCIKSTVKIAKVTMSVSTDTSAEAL
CYP3A4, sequence (P08684 whole entry): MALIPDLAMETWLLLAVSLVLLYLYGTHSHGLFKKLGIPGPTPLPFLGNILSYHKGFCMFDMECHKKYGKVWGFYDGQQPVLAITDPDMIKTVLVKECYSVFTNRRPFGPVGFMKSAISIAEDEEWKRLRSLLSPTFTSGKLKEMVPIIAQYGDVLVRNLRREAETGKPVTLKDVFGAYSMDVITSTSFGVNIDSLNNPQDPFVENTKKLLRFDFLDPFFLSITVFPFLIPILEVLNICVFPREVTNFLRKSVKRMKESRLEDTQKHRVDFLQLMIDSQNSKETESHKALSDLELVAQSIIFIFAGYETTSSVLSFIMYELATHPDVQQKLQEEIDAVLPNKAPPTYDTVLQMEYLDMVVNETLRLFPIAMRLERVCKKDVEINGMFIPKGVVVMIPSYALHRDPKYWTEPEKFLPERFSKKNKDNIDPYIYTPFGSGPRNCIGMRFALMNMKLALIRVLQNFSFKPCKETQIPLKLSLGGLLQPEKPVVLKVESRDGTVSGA

In the case of `CC1(C)C2CC[C@](C)(C2)[C@@H]1NC(=O)c1c[nH]c2cc(F)ccc2c1=O`, the Ratio Ki in data set [1] was over 10.
Regarding `CCn1cc(C(=O)N[C@@H]2C(C)(C)C3CC[C@]2(C)C3)c(=O)c2ccc(F)cc21`, the pKi in data set [2] was 6.02; in data set [3], 8.14. Besides, the Ratio Ki in [1] turned out to be 131. The compound also gave a pEC50 in data set [4] of 7.76. Further, the remaining at 1 h in data set [5] was found to be 1%. Besides, the remaining at 3 h in data set [6] was determined as 92%. Moreover, the microsomal CLint in [7] and in data set [8] was over 700 µL/min/mg throughout. In addition, the Papp A→B at 2 h, 10 µM in data set [9] stood at 0.17 ×10⁻⁶ cm/s. For the same compound, in data set [10], the efflux ratio at 2 h, 10 µM is 1. Besides, the maximal response (Emax) in data set [11] stood at 45%.
As to `CCCCCn1cc(C(=O)NC23CC4CC(CC(C4)C2)C3)c(=O)c2ccc(Sc3ccccc3)cc21`, the Ratio Ki in [1] was 3.3.
In the case of `CC1(C)C2CC[C@](C)(C2)[C@@H]1NC(=O)c1cn(CCCCO)c2cc(F)ccc2c1=O`, the pKi was 6.40 in data set [2] and 7.82 in data set [3]. Also, the Ratio Ki in data set [1] is 26.
In the same order, the values of `COCCn1cc(C(=O)N[C@@H]2C(C)(C)C3CC[C@]2(C)C3)c(=O)c2ccc(F)cc21` are 6.53, 8.26 and 54.
As for `O=C(NN1CCCCC1)c1cn(-c2ccc(Cl)cc2)c2cc(F)ccc2c1=O`, the pKi in [2] and in [3] was under 5.00 throughout.
`CCCCCn1cc(C(=O)NCCN2CCOCC2)c(=O)c2ccc(Sc3ccccc3)cc21`: the negative logarithm of the Ki (pKi) in data set [2] is 7.20; in data set [3], 6.93. In addition, the Ratio Ki in data set [1] was determined as 0.5.
In the same order, the values of `CCCCCn1cc(C(=O)NC(C)C)c(=O)c2ccc(Sc3ccccc3)cc21` are 7.68, 7.83 and 1.4.
For `CCCCCn1cc(C(=O)NCc2ccc(Cl)c(Cl)c2)c(=O)c2ccc(Br)cc21`, the negative logarithm of the Ki (pKi) in data set [2] was 6.18; in data set [3] it was 6.89. Also, in [1], the Ratio Ki amounted to 5.
The matching figures for `CN(C)CCn1cc(C(=O)N[C@@H]2C(C)(C)C3CC[C@]2(C)C3)c(=O)c2ccc(Sc3ccccc3)cc21`: 7.54, 8.89 and 23.
In the same order, the values of `CCCCCn1cc(C(=O)N2CCC[C@H]2C(N)=O)c(=O)c2ccc(Sc3ccccc3)cc21` are 5.83, 6.64 and 6.5.
The matching figures for `CCCCCn1cc(C(=O)N[C@@H]2C(C)(C)C3CC[C@]2(C)C3)c(=O)c2ccc(Sc3ccccc3)cc21`: 8.61, 10.05 and 27.2.
In the case of `Cn1cc(C(=O)N[C@@H]2C(C)(C)C3CC[C@]2(C)C3)c(=O)c2ccc(F)cc21`, the values for the negative-log Ki (pKi) in [2] and in [3] were under 5.00 and 7.03, respectively. For the same compound, in data set [1], the Ratio Ki is over 106.
Take `CCCCCn1cc(C(=O)NC2CN3CCC2CC3)c(=O)c2ccc(Sc3ccccc3)cc21` (centres undefined): the figures for the negative logarithm of the Ki (pKi) in data set [2] and in data set [3] were 6.82 and 7.05, respectively. Also, in data set [1], the Ratio Ki stood at 1.7.
Regarding `CCCCCn1cc(C(=O)NC(CC)CO)c(=O)c2ccc(Sc3ccccc3)cc21` (centres undefined), the pKi is 7.24 in [2] and 7.70 in data set [3]. In addition, the Ratio Ki in data set [1] turned out to be 2.9.
The matching figures for `CCCn1cc(C(=O)N[C@@H]2C(C)(C)C3CC[C@]2(C)C3)c(=O)c2ccc(Sc3ccccc3)cc21`: 7.96, 9.40 and 31.
The matching figures for `CCCCCn1cc(C(=O)NOCc2ccccc2)c(=O)c2ccc(Sc3ccccc3)cc21`: 7.89, 7.71 and 0.7.
For `COCCn1cc(C(=O)N[C@@H]2C(C)(C)C3CC[C@]2(C)C3)c(=O)c2ccc(Sc3ccccc3)cc21`, the negative-log Ki (pKi) in data set [2] is 7.62; in data set [3], 8.96. Further, in [1], the Ratio Ki was determined as 22.
In the same order, the values of `Cn1cc(C(=O)N[C@@H]2C(C)(C)C3CC[C@]2(C)C3)c(=O)c2ccc(Sc3ccccc3)cc21` are 5.73, 7.80 and 117.
As to `CCCCCn1cc(C(=O)NCc2ccc(Cl)c(Cl)c2)c(=O)c2ccc(-c3ccccc3)cc21`, the pKi in data set [2] was 6.41; in data set [3], under 5.00. In addition, the Ratio Ki in data set [1] is under 0.04.
Regarding `CCCCCn1cc(C(=O)NC23CC4CC(CC(C4)C2)C3)c(=O)c2ccc(F)cc21`, the Ratio Ki in data set [1] was found to be 38.
Turning to `CCCCCn1cc(C(=O)NCc2ccc(Cl)c(Cl)c2)c(=O)c2ccc(Sc3ccccc3)cc21`, the figures for the negative logarithm of the Ki (pKi) in data set [2] and in [3] were 6.38 and under 5.00, respectively. Moreover, the Ratio Ki in data set [1] is under 0.04. In addition, in data set [12], the negative logarithm of the EC50 (pEC50) is 6.10. This compound gave a maximal response (Emax) in data set [13] of 55.8%. The remaining at 1 h in data set [5] was found to be 25%. Also, the remaining at 3 h in [6] was found to be 100%. For the same compound, the microsomal CLint in data set [7] and in data set [8] was over 700 µL/min/mg in each case. Moreover, in [9], the Papp A→B at 2 h, 10 µM was determined as 0.14 ×10⁻⁶ cm/s. For the same compound, the efflux ratio at 2 h, 10 µM in [10] was found to be 0.4.
As to `CCCCCn1cc(C(=O)NN2CCCCC2)c(=O)c2ccc(Sc3ccccc3)cc21`, the negative logarithm of the Ki (pKi) in data set [2] was 7.54; in data set [3], 7.88. Also, the Ratio Ki in data set [1] was 2.2.
Regarding `CCCCCn1cc(C(=O)N[C@@H]2C(C)(C)C3CC[C@]2(C)C3)c(=O)c2ccc(F)cc21`, the figures for the negative logarithm of the Ki (pKi) in [2] and in data set [3] were 8.40 and 9.52, respectively. Besides, in data set [1], the Ratio Ki amounted to 17.
As to `O=C(NN1CCCCC1)c1cn(-c2ccc(F)cc2)c2cc(Sc3ccccc3)ccc2c1=O`, the negative logarithm of the Ki (pKi) in data set [2] and in data set [3] was under 5.00 in each case.
As for `CC1(C)C2CC[C@](C)(C2)[C@@H]1NC(=O)c1cn(CCCCO)c2cc(Sc3ccccc3)ccc2c1=O`, the figures for the negative-log Ki (pKi) in [2] and in data set [3] were 7.41 and 8.60, respectively. For the same compound, in [1], the Ratio Ki turned out to be 15.
The matching figures for `CCCCn1cc(C(=O)N[C@@H]2C(C)(C)C3CC[C@]2(C)C3)c(=O)c2ccc(Sc3ccccc3)cc21`: 8.33, 10.00 and 31.
The matching figures for `CC1(C)C2CC[C@](C)(C2)[C@@H]1NC(=O)c1cn(CCCCSc2ccccc2)c2cc(Sc3ccccc3)ccc2c1=O`: under 5.00, 8.19 and over 1540.
In the same order, the values of `CCCCCn1cc(C(=O)NN(C)C)c(=O)c2ccc(Sc3ccccc3)cc21` are 7.06, 7.11 and 1.1.
`CCCCCn1cc(C(=O)NOC)c(=O)c2ccc(Sc3ccccc3)cc21`: the pKi in data set [2] was 6.31; in data set [3], 6.47. For the same compound, the Ratio Ki in [1] was 1.4.
In the case of `CCCn1cc(C(=O)N[C@@H]2C(C)(C)C3CC[C@]2(C)C3)c(=O)c2ccc(F)cc21`, the negative logarithm of the Ki (pKi) was 6.71 in data set [2] and 8.54 in data set [3]. For the same compound, in [1], the Ratio Ki came to 57.
In the same order, the values of `C=Cn1cc(C(=O)N[C@@H]2C(C)(C)C3CC[C@]2(C)C3)c(=O)c2ccc(F)cc21` are 5.45, 7.82 and 235.
Consider `CN(C)CCn1cc(C(=O)N[C@@H]2C(C)(C)C3CC[C@]2(C)C3)c(=O)c2ccc(F)cc21`, for which the negative logarithm of the Ki (pKi) in data set [3] was 8.10.
On to `Cc1cccc(Cn2cc(C(=O)N[C@@H]3C(C)(C)C4CC[C@]3(C)C4)c(=O)c3ccc(F)cc32)c1`, for which the pKi in [2] was under 5.00; in [3], 7.50. Also, the Ratio Ki in data set [1] was over 317.
The matching figures for `CCCCn1cc(C(=O)N[C@@H]2C(C)(C)C3CC[C@]2(C)C3)c(=O)c2ccc(F)cc21`: 7.84, 9.10 and 17.
In the case of `CC1(C)C2CC[C@](C)(C2)[C@@H]1NC(=O)c1cnc2cc(F)ccc2c1O`, the figures for the pKi in data set [2] and in data set [3] were under 5.00 and 6.02, respectively.
In the case of `Cc1cccc(Cn2cc(C(=O)N[C@@H]3C(C)(C)C4CC[C@]3(C)C4)c(=O)c3ccc(Sc4ccccc4)cc32)c1`, the results for the pKi in data set [2] and in data set [3] were 6.17 and 6.86, respectively. For the same compound, the Ratio Ki in [1] amounted to 5.
Consider `CCn1cc(C(=O)N[C@@H]2C(C)(C)C3CC[C@]2(C)C3)c(=O)c2ccc(Sc3ccccc3)cc21`, for which the values for the negative-log Ki (pKi) in data set [2] and in [3] were 6.74 and 8.36, respectively. In addition, the Ratio Ki in data set [1] came to 42.
